Measured values published in ChEMBL document CHEMBL4376900, “Structure-Activity Relationship of Antischistosomal Ozonide Carboxylic Acids” (J Med Chem, 2020).
In brackets after ≈: the same amount, converted by molar mass.

What was measured:
Schistosoma mansoni = assay: Antischistosomal activity against Schistosoma mansoni infected in NMRI mouse assessed as reduction in total adult worm burden at 400 mg/kg, po administered as single dose starting on day 49 post-infection and measured at 28 days post treatment relative to control; type: functional; parameters: scale not given: the % may be the effect or the level left
[1] = Kinetic solubility in pH 6.5 phosphate buffer incubated for 30 mins by nephelometry; type: physicochemical; conditions: read-out: Kinetic_solubility
Outline: (§1)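 DMSO stocks (10 mg/mL) diluted into pH 6.5 phosphate buffer or 0.01 M HCl (about pH 2.0) at 1% final DMSO. After 30 min, a solubility range was determined by nephelometry.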

Albumin = Albumin (Homo sapiens, UniProt P02768); assay: Protein binding to human albumin by HPLC analysis; type: ADME; conditions: isolated protein
Outline: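 Binding estimated chromatographically using a gradient HPLC method derived from the Valko approach.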

[2] = Kinetic solubility in pH 2.0 0.01M HCl buffer incubated for 30 mins by nephelometry; type: physicochemical; conditions: read-out: Kinetic_solubility; outline: as §1
[3] = Partition coefficient, logD of the compound at pH 7.4 by HPLC analysis; type: physicochemical; conditions: octanol/water
[4] = Intrinsic clearance in mouse liver microsomes in presence of NADPH-regenerating system incubated over 60 mins; type: ADME, Microsome; conditions: read-out: CLH
Outline: (§2)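 Compounds incubated at 37 °C with liver microsomes at 0.4 mg/mL protein. Reaction started by adding an NADPH-regenerating system and quenched with acetonitrile containing diazepam internal standard at several time points over 60 min. No-NADPH controls were quenched at 2, 30 and 60 min.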

[5] = Intrinsic clearance in human liver microsomes in presence of NADPH-regenerating system incubated over 60 mins; type: ADME, Microsome; conditions: read-out: CLH; outline: as §2
U2OS = assay: Cytotoxicity in human U2OS assessed as reduction in cell viability up to 50 uM incubated for 24 hrs by Alamar blue sye based assay
Outline: (§3)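 Cells maintained in D10 medium were grown to confluence, then exposed to increasing compound concentrations (0–100 μM) for 24 h. Alamar blue (10 mM) was then added for 4 h, and viability was read as fluorescence.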

[6] = Cytotoxicity in human HC04 assessed as reduction in cell viability up to 50 uM incubated for 24 hrs by Alamar blue sye based assay; outline: as §3
HEK-293T = assay: Cytotoxicity in human HEK293T assessed as reduction in cell viability up to 50 uM incubated for 24 hrs by Alamar blue sye based assay; outline: as §3
HFF = assay: Cytotoxicity in HFF assessed as reduction in cell viability up to 50 uM incubated for 24 hrs by Alamar blue sye based assay; conditions: human; outline: as §3

Sequence of Albumin (P02768 whole entry): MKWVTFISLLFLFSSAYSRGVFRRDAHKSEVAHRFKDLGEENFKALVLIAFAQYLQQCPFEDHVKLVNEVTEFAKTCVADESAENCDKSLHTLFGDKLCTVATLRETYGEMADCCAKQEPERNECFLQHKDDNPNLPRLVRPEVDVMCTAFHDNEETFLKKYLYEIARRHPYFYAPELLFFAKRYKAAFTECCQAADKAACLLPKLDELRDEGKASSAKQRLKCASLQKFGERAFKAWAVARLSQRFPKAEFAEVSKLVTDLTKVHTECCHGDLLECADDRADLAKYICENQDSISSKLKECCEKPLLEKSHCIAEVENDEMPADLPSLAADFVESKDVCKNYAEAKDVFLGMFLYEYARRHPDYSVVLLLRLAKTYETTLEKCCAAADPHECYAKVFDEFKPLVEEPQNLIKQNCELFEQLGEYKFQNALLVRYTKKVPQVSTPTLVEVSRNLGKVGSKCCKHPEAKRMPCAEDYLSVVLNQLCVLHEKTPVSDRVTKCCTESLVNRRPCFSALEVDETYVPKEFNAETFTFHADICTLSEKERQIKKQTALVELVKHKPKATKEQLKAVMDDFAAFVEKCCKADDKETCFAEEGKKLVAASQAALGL

SMILES | Activity (Schistosoma mansoni) [%] | solubility kinetic at 0.5 h [1] [µg/mL] | PPB (Albumin) [%] | solubility kinetic at 0.5 h [2] [µg/mL] | logD [3] | microsomal CLint [4] [µL/min/mg] | microsomal CLint [5] [µL/min/mg] | Activity (U2OS) | Activity [6] | Activity (HEK-293T) | Activity (HFF)
O=C(O)COc1ccc([C@H]2CC[C@]3(CC2)OOC2(O3)C3CC4CC2CC(C3)C4=O)cc1 (some centres not stated) | 24 | < 1.6 | 97.8 | 50 to 100 (≈ 117 to 233 µM) | 1.9 | – | – | – | – | – | –
O=C(O)CCCCOc1ccc([C@H]2CC[C@]3(CC2)OOC2(O3)C3CC4CC(C3)CC2C4)cc1 (some centres not stated) | 51 | < 1.6 | > 99.5 | < 1.6 | 4 | 13 | < 7 | – | – | – | –
CS(=O)(=O)O.NC1C2CC3CC1CC(C2)C31OO[C@]2(CC[C@@H](c3ccc(OCC(=O)O)cc3)CC2)O1 (some centres not stated) | 30 | 6.3 to 12.5 | 94.2 | < 1.6 | 1.4 | 8 | 13 | – | – | – | –
CCOC(=O)COc1ccc([C@H]2CC[C@]3(CC2)OOC2(O3)C3CC4CC(C3)CC2C4)cc1 (some centres not stated) | 60 | < 1.6 | 98.9 | < 0.78 | > 5.3 | – | – | – | – | – | –
O=C(O)c1cc([C@H]2CC[C@]3(CC2)OOC2(O3)C3CC4CC(C3)CC2C4)ccc1O (some centres not stated) | 36 | < 1.6 | – | > 100 | 3 | 20 | 108 | – | – | – | –
CS(=O)(=O)O.O=C(O)CNCc1ccc([C@H]2CC[C@]3(CC2)OOC2(O3)C3CC4CC(C3)CC2C4)cc1 (some centres not stated) | 90 | < 12.5 | 97.6 | < 6.3 | 3.3 | 10 | < 7 | Non-Toxic | Non-Toxic | Non-Toxic | Non-Toxic
CS(=O)(=O)O.CS(=O)(=O)O.O=C(O)CNCc1ccc([C@H]2CC[C@]3(CC2)OOC2(O3)C3CC4CC2CC(C3)N4)cc1 (some centres not stated) | 41 | > 100 | – | 50 to 100 | 1.6 | < 7 | < 7 | – | – | – | –
CC(=O)NC1C2CC3CC1CC(C2)C31OO[C@]2(CC[C@@H](c3ccc(OCC(=O)O)cc3)CC2)O1 (some centres not stated) | 0 | 3.1 to 6.3 (≈ 6.57 to 13.4 µM) | 98.2 | 12.5 to 25 (≈ 26.5 to 53 µM) | 1.8 | < 7 | 10 | – | – | – | –
O=C(O)CN1CCC(Oc2ccc([C@H]3CC[C@]4(CC3)OOC3(O4)C4CC5CC(C4)CC3C5)cc2)CC1 (some centres not stated) | 75 | – | – | – | – | < 7 | < 7 | Non-Toxic | Non-Toxic | Non-Toxic | Non-Toxic
O=C([O-])C1CCN(CCOc2ccc([C@H]3CC[C@]4(CC3)OOC3(O4)C4CC5CC(C4)CC3C5)cc2)CC1.[Na+] (some centres not stated) | 0 | 3.1 to 6.3 | 98 | < 1.6 | 3.8 | 9 | < 7 | – | – | – | –
CC(C)(Oc1ccc([C@H]2CC[C@]3(CC2)OOC2(O3)C3CC4CC(C3)CC2C4)cc1)C(=O)O (some centres not stated) | 48 | < 1.6 | > 99.5 | 3.1 to 6.3 (≈ 7 to 14.2 µM) | 3.1 | 7 | < 7 | – | – | – | –
CS(=O)(=O)NC(=O)COc1ccc([C@H]2CC[C@]3(CC2)OOC2(O3)C3CC4CC(C3)CC2C4)cc1 (some centres not stated) | 53 | < 1.6 | – | 6.3 to 12.5 (≈ 12.8 to 25.4 µM) | 3 | 12 | < 7 | – | – | – | –
O=C(O)CCCOc1ccc([C@H]2CC[C@]3(CC2)OOC2(O3)C3CC4CC(C3)CC2C4)cc1 (some centres not stated) | 55 | < 3.1 | > 99.5 | < 1.6 | 3.6 | 8 | < 7 | – | – | – | –
O=C(O)COc1ccc([C@H]2CC[C@]3(CC2)OOC2(O3)C3CC4CC(C3)CC2C4)cc1C(=O)O (some centres not stated) | 0 | < 3.1 | 99.1 | > 100 | 1.9 | 8 | < 7 | – | – | – | –
O=C(O)COc1ccc([C@H]2CC[C@]3(CC2)OOC2(O3)C3CC4CC2CC(C3)C4O)cc1 (some centres not stated) | 14 | < 1.6 | 98.5 | 25 to 50 (≈ 58.1 to 116 µM) | 1.7 | < 7 | < 7 | – | – | – | –
O=C(O)c1cccc([C@H]2CC[C@]3(CC2)OOC2(O3)C3CC4CC(C3)CC2C4)c1 (some centres not stated) | 63 | < 1.6 | 98.9 | < 1.6 | 3 | 30 | 12 | – | – | – | –
O=C(O)CNC(=O)COc1ccc([C@H]2CC[C@]3(CC2)OOC2(O3)C3CC4CC(C3)CC2C4)cc1 (some centres not stated) | 76 | 12.5 to 25 (≈ 26.5 to 53 µM) | 98.5 | < 3.1 | 3 | – | < 7 | Non-Toxic | Non-Toxic | Non-Toxic | Non-Toxic
O=C(O)COc1c(Cl)cc([C@H]2CC[C@]3(CC2)OOC2(O3)C3CC4CC(C3)CC2C4)cc1Cl (some centres not stated) | 32 | < 3.1 | – | 3.1 to 6.3 (≈ 6.41 to 13 µM) | 3.3 | – | – | – | – | – | –
CS(=O)(=O)O.O=C(O)COc1ccc([C@H]2CC[C@]3(CC2)OOC2(O3)C3CC4CC2CC(C3)N4)cc1 (some centres not stated) | 29 | 3.1 to 6.3 | – | < 1.6 | 1.3 | 27 | 35 | – | – | – | –
CS(=O)(=O)O.O=C(O)C1CN(Cc2ccc([C@H]3CC[C@]4(CC3)OOC3(O4)C4CC5CC(C4)CC3C5)cc2)C1 (some centres not stated) | 43 | 6.3 to 12.5 | – | < 1.6 | – | 10 | 7 | – | – | – | –
O=C(O)COc1ccc([C@H]2CC[C@]3(CC2)OOC2(O3)C3CC4CC2CC(C3)C4(F)F)cc1 (some centres not stated) | 57 | < 1.6 | 99.4 | 12.5 to 25 (≈ 27.7 to 55.5 µM) | 2.9 | 130 | 23 | – | – | – | –
C[C@H]1[C@@H](O)O[C@@H]2O[C@@]3(C)CC[C@H]4[C@H](C)CC[C@@H]1[C@@]24OO3 [ARTENIMOL] | 66 | – | – | – | – | – | – | – | – | – | –
